Source: ChEMBL document CHEMBL1136510, “Nociceptin/Orphanin FQ(1-13)NH2 analogues modified in the Phe1-Gly2 peptide bond” (Bioorg Med Chem Lett, 2003)
Activity calls are given as the source filed them. The rule behind the calls is not given here.

Assays:
Mus musculus [1] = species on record: Mus musculus; experiment: (§1) Agonistic activity determined by its ability to inhibit the electrically evoked contraction of the mouse vas deferens (mVD); assay type: functional
In short: (§2)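 Isolated mouse vas deferens, electrically stimulated; inhibition of evoked twitch contraction. Cumulative concentration-response curves up to 10 µM (highest concentration tested); potency expressed as pEC50.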

Mus musculus [2] = species on record: Mus musculus; experiment: as §1; assay type: functional, organism-based; in short: as §2
Mus musculus [3] = species on record: Mus musculus; experiment: Agonistic activity determined by its ability to inhibit the electrically evoked contraction of the mouse vas deferens (mVD); Inactive up to 10 uM; assay type: functional; in short: as §2

In the case of `C[C@H](NC(=O)CNC(=O)[C@@H](NC(=O)[C@H](Cc1ccccc1)NC(=O)CNC(=O)CNC(=O)[C@@H](N)Cc1ccccc1)[C@@H](C)O)C(=O)N[C@@H](CCCNC(=N)N)C(=O)N[C@@H](CCCCN)C(=O)N[C@@H](CO)C(=O)N[C@@H](C)C(=O)N[C@@H](CCCNC(=N)N)C(=O)N[C@@H](CCCCN)C(N)=O`, the Emax (Mus musculus [1]) is reported as 90% and the EC50 (Mus musculus [2]) is reported as 14.1 nM.

With `C[C@H](NC(=O)CNC(=O)[C@@H](NC(=O)[C@H](Cc1ccccc1)NC(=O)CNC(=O)CNC[C@@H](N)Cc1ccccc1)[C@H](C)O)C(=O)N[C@@H](CCCN=C(N)N)C(=O)N[C@@H](CCCCN)C(=O)N[C@@H](CO)C(=O)N[C@@H](C)C(=O)N[C@@H](CCCN=C(N)N)C(=O)N[C@@H](CCCCN)C(N)=O` the “Log EC50” value (Mus musculus [3]) was “inactive”.
